The values that follow come from ChEMBL document CHEMBL1817624, “Structure-activity relationship and molecular mechanisms of ethyl 2-amino-6-(3,5-dimethoxyphenyl)-4-(2-ethoxy-2-oxoethyl)-4H-chromene-3-carboxylate (CXL017) and its analogues” (J Med Chem, 2011).

Structures are written as SMILES.

Common to all, as to format: functional
Assay [1] has as its system CCRF-CEM. Nature of the assay: Ratio of IC50 for vinblastine100-resistant human CCRF-CEM cells to IC50 for human CCRF-CEM cells. Summed up: (§1)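 Parent and resistant lines (HL60/DNR, K562/HHT300, CCRF-CEM/VLB100) were kept at 37 °C in 5% CO2 with 10% FBS medium and seeded at 1 × 10⁴ cells/well. Cells were exposed for 48 h to serial dilutions in 1% DMSO final. Viability was read by CellTiter-Blue and IC50 fitted with a dose-response model. The ratio is resistant IC50 over parent IC50, from two independent experiments in triplicate.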

The subject of assay [2] is K562. As to the kind of experiment: Ratio of IC50 for homoharringtonine300-resistant human K562 cells to IC50 for human K562 cells. The method, boiled down: as §1
In assay [3] the test system is HL-60. Nature of the assay: Ratio of IC50 for daunorubicin-resistant human HL60 cells to IC50 for human HL60 cells. The method, boiled down:
as §1

On to `COc1cccc2c1C(=O)c1c(O)c3c(c(O)c1C2=O)C[C@@](O)(C(=O)CO)C[C@@H]3O[C@H]1C[C@H](N)[C@H](O)[C@H](C)O1` [DOXORUBICIN], for which the “Ratio IC50” value in assay [1] is recorded as 6.1; in assay [2], 32; in assay [3] it was 80.

`O=C1c2c(O)ccc(O)c2C(=O)c2c(NCCNCCO)ccc(NCCNCCO)c21` [MITOXANTRONE]: the results for the “Ratio IC50” value in assay [1], in assay [2] and in assay [3] were 2, 11 and 7.5, respectively.

As to `CC(=O)O[C@H]1C(=O)[C@@]2(C)[C@H]([C@H](OC(=O)c3ccccc3)[C@]3(O)C[C@H](OC(=O)[C@H](O)[C@@H](NC(=O)c4ccccc4)c4ccccc4)C(C)=C1C3(C)C)[C@]1(OC(C)=O)CO[C@@H]1C[C@@H]2O` [PACLITAXEL], the figures for the “Ratio IC50” value in assay [1], in assay [2] and in assay [3] were 266, 91 and over 1000, respectively.

As for `CC[C@]1(O)C[C@H]2CN(CCc3c([nH]c4ccccc34)[C@@](C(=O)OC)(c3cc4c(cc3OC)N(C=O)[C@H]3[C@@](O)(C(=O)OC)[C@H](OC(C)=O)[C@]5(CC)C=CCN6CC[C@]43[C@@H]65)C2)C1` [VINCRISTINE], the Ratio IC50 in assay [1], in assay [2] and in assay [3] was over 1000 in each case.
